The target of data set [1] is T1, C-C chemokine receptor type 3 (Homo sapiens, UniProt P51677).
T1 sequence (P51677 whole entry): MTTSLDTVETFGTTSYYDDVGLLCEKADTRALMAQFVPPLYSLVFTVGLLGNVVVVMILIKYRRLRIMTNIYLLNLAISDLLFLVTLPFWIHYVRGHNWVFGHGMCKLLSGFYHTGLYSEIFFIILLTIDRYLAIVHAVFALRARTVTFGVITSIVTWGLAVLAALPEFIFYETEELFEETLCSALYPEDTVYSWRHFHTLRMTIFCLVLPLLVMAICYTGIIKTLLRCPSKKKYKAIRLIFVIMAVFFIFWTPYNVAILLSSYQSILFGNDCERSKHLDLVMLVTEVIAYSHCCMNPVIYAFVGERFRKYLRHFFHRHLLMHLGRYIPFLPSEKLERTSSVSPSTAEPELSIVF
Description: Displacement of [125I]eotaxin from human CCR3 receptor expressed in CHO cells. It is filed as cell-based.

For data set [2], the target named is Cytochrome P450 2D6 (Homo sapiens, UniProt P10635).
Sequence of Cytochrome P450 2D6 (P10635 whole entry): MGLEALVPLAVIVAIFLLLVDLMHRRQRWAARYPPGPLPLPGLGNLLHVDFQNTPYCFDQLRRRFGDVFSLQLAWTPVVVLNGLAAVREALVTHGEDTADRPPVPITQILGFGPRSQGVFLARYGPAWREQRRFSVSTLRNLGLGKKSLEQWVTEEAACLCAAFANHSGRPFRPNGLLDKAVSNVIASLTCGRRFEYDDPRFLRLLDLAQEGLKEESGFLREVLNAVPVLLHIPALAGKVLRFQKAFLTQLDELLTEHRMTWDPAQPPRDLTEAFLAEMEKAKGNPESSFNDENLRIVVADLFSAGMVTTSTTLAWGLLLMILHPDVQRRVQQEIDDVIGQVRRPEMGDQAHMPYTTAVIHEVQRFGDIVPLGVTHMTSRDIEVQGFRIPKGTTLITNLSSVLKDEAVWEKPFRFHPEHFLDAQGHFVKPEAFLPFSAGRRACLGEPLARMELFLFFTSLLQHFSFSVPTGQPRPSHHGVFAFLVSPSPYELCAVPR
Data set [3] can be described thus: Metabolic stability assessed as clearance in human liver microsomes. It counts as ADME, Microsome.
In data set [4] the target is T2, C-C chemokine receptor type 3 (Homo sapiens) (UniProt P51677).
T2 sequence (whole entry): T1 sequence (P51677 whole entry)
Briefly: Displacement of [125I]eotaxin from human CCR3 receptor expressed in CHO cells at 0.3 uM. It is filed as cell-based.

Data set [5] in a line: Cmax in cynomolgus monkey at 10 mg/kg, po. It counts as ADME, organism-based, Macaca fascicularis. The arrangement: dose 10 mg/kg, route oral. Particulars: in vivo.
Data set [6] can be described thus: Bioavailability in dog at 10 mg/kg, po. It is filed as ADME, organism-based, Canis lupus familiaris. The following applies: in vivo.
Data set [7] has as its system Cynomolgus monkey. Briefly: Reduction of eosinophilia in Ascaris suum-challenged cynomolgus monkey at 5 mg/kg, po bid 2 hrs administered before pathogen challenge after 10 hrs. It counts as functional, Macaca fascicularis. The arrangement: scale not given: the % may be the effect or the level left. A digest of the protocol:
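Cross-over design in five cynomolgus monkeys given vehicle or compound orally at 5 mg/kg b.i.d., 2 h before and 10 h after Ascaris suum aerosol challenge. Bronchoalveolar lavage was done 24 h after challenge and eosinophils were counted. Trough plasma levels were measured.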

Data set [8] in a line: AUC in cynomolgus monkey at 10 mg/kg, po. Particulars: plasma. The arrangement: dose 10 mg/kg, route oral. It counts as ADME, organism-based, Macaca fascicularis.
The nature of data set [9]: AUC in chimpanzee at 2 mg/kg, po. It is filed as ADME, organism-based, Pan troglodytes. The arrangement: dose 2 mg/kg, route oral. Particulars: plasma.
A short description of data set [10]: Cmax in rat at 50 mg/kg, po. It counts as ADME, organism-based. The arrangement: dose 50 mg/kg, route oral. Particulars: in vivo.
Data set [11] is described as follows: Bioavailability in mouse at 10 mg/kg, po. It counts as ADME, organism-based. Particulars: in vivo.
A short description of data set [12]: Bioavailability in cynomolgus monkey at 10 mg/kg, po. Particulars: in vivo. It counts as ADME, organism-based, Macaca fascicularis.
The nature of data set [13]: AUC in dog at 10 mg/kg, po. The following applies: plasma. The arrangement: dose 10 mg/kg, route oral. It is filed as ADME, organism-based, Canis lupus familiaris.
Data set [14] can be described thus: AUC in rat at 50 mg/kg, po. Particulars: plasma. It is filed as ADME, organism-based. The arrangement: dose 50 mg/kg, route oral.
A short description of data set [15]: Cmax in mouse at 10 mg/kg, po. It counts as ADME, organism-based. The arrangement: dose 10 mg/kg, route oral. Particulars: in vivo.
A short description of data set [16]: Cmax in dog at 10 mg/kg, po. It is filed as ADME, organism-based, Canis lupus familiaris. The arrangement: dose 10 mg/kg, route oral. Particulars: in vivo.
The nature of data set [17]: Bioavailability in chimpanzee at 2 mg/kg, po. It is filed as ADME, organism-based, Pan troglodytes. Particulars: in vivo.
Data set [18] concerns the target T1, C-C chemokine receptor type 3. Description: Antagonist activity at human CCR3 receptor in human eosinophil assessed as inhibition of eotaxin-stimulated intracellular calcium flux. It counts as functional, cell-based.
The nature of data set [19]: Bioavailability in rat at 50 mg/kg, po. It counts as ADME, organism-based. The following applies: in vivo.
A short description of data set [20]: Cmax in chimpanzee at 2 mg/kg, po. It is filed as ADME, organism-based, Pan troglodytes. The arrangement: dose 2 mg/kg, route oral. The following applies: in vivo.
A short description of data set [21]: AUC in mouse at 10 mg/kg, po. It is filed as ADME, organism-based. The arrangement: dose 10 mg/kg, route oral. Particulars: plasma.

As for `CC(C)c1cc(NC(=O)N[C@H](C)CCN2CCC[C@@H](Cc3ccc(F)cc3)C2)cc(-c2nnnn2C)c1`, the IC50 in data set [1] worked out at 2.6 nM.
`CC[C@H](CCN1CCC[C@@H](Cc2ccc(F)cc2)C1)NC(=O)Nc1cc(-c2nnnn2C)cc(C(C)(C)O)c1`: the IC50 turned out to be 2.4 nM in data set [1] and 8.2 µM in data set [2]. The CLhep predicted in [3] was 15 mL/min/kg.
`CCc1cc(NC(=O)N[C@H](C)CCN2CCC[C@@H](Cc3ccc(F)cc3)C2)cc(-c2nnnn2C)c1` came in with an IC50 in [1] of 2 nM.
On the same count and under the same terms, the result for `CCc1cc(NC(=O)NCCCN2CCC[C@@H](Cc3ccc(F)cc3)C2)cc(-c2nnnn2C)c1` reads 1 nM.
Same read-out and setting: the figure for `C[C@H](CCN1CCC[C@@H](Cc2ccc(F)cc2)C1)NC(=O)Nc1cc(Br)cc(-c2nnnn2C)c1` is 1.7 nM; for `CC(=O)c1cc(NC(=O)N[C@@H](C)CCN2CCC[C@@H](Cc3ccc(F)cc3)C2)cc(C(C)=O)c1` it is 5.8 nM.
Same read-out and setting: the figure for `CC(=O)c1cc(NC(=O)N[C@H](C)CCN2CCC[C@@H](Cc3ccc(F)cc3)C2)cc(C(C)=O)c1` is 2.7 nM.
Turning to `CCC[C@H](CCN1CCC[C@@H](Cc2ccc(F)cc2)C1)NC(=O)Nc1cc(-c2nnnn2C)cc(C(C)(C)O)c1`, the results for the IC50 in data set [1] and in [2] were 1.5 nM and 1 µM, respectively. Besides, the CLhep predicted in data set [3] is 17 mL/min/kg.
Turning to `C[C@H](CCN1CCC[C@@H](Cc2ccc(F)cc2)C1)NC(=O)Nc1cc(-n2cccn2)cc(-n2cccn2)c1`, the 50% inhibitory concentration (IC50) in data set [1] amounted to 1.7 nM; in data set [2], 3 µM.
Take `O=C(NCCCN1CCC[C@@H](Cc2ccc(F)cc2)C1)Nc1cc(-n2cccn2)cc(-n2cccn2)c1`: the IC50 in data set [1] came to 1.6 nM; in data set [2] it was 2.8 µM.
For `C[C@H](CC(=O)N1CCC[C@@H](Cc2ccc(F)cc2)C1)NC(=O)Nc1cccc(-c2nnnn2C)c1`, in that order: 4.2 nM and 4.4 µM.
`C[C@@H](CC(=O)N1CCC[C@@H](Cc2ccc(F)cc2)C1)NC(=O)Nc1cccc(-c2nnnn2C)c1` registered a concentration for half-maximal inhibition (IC50) in data set [2] of over 100 µM. In data set [4], the Activity worked out at 37%.
`Cc1cc(NC(=O)N[C@H](C)CCN2CCC[C@@H](Cc3ccc(F)cc3)C2)cc(-c2nnnn2C)c1` gave an IC50 in data set [1] of 1.2 nM.
For the molecule `C[C@H](CCN1CCC[C@@H](Cc2ccc(F)cc2)C1)NC(=O)Nc1cccc(-c2nnnn2C)c1`, in [1], the concentration for half-maximal inhibition (IC50) is 1.3 nM.
On the same count and under the same terms, the result for `C[C@@H](CCN1CCC[C@@H](Cc2ccc(F)cc2)C1)NC(=O)Nc1cccc(-c2nnnn2C)c1` reads 4 nM; that for `CCc1cc(NC(=O)N[C@H](C)[C@H](CN2CCC[C@@H](Cc3ccc(F)cc3)C2)N(C)C)cc(-c2nnnn2C)c1`, 0.5 nM; that for `C[C@H](CCN1CCC[C@@H](Cc2ccc(F)cc2)C1)NC(=O)Nc1cc(-n2ccnn2)cc(-n2ccnn2)c1`, 2 nM.
On to `CC(C)c1cc(NC(=O)NCCCN2CCC[C@@H](Cc3ccc(F)cc3)C2)cc(-c2nnnn2C)c1`, for which the IC50 in [1] stood at 2.6 nM.
In the case of `C[C@@H](NC(=O)Nc1cccc(-c2nnnn2C)c1)[C@@H](O)CN1CCC[C@@H](Cc2ccc(F)cc2)C1`, the Cmax in data set [5] was 561 nM; in [10], 3.17 µM; in [15], 1540 nM; in data set [16] it was 926 nM; in data set [20] it was 173 nM. Moreover, the bioavailability in [6] turned out to be 17%; in [11], 57%; in data set [12], 19%; in data set [17] it was 16%; in [19], 45%. The molecule further yielded an Activity in data set [7] of 82%. For the same molecule, the AUC worked out at 1.05 µM·h in [8]; 0.639 µM·h in [9]; 2.74 µM·h in data set [13]; 21.3 µM·h in data set [14]; 3.15 µM·h in [21]. In addition, the IC50 in data set [18] worked out at 0.87 nM; in [2] it was 2.6 µM.
For `CC(=O)c1cc(NC(=O)N[C@H](C)CCN2CCC[C@@H](Cc3ccc(F)cc3)C2)cc(-c2nnnn2C)c1`, the IC50 in data set [1] turned out to be 1.5 nM.
`C[C@H](CCN1CCC[C@@H](Cc2ccc(F)cc2)C1)NC(=O)Nc1cc(-c2nnnn2C)cc(C(C)(C)O)c1` showed a concentration for half-maximal inhibition (IC50) in data set [1] of 0.7 nM. Also, in [3], the CLhep predicted is 12 mL/min/kg.
